This is an account of results in ChEMBL document CHEMBL5252546, “Salutaxel, a Conjugate of Docetaxel and a Muramyl Dipeptide (MDP) Analogue, Acts as Multifunctional Prodrug That Inhibits Tumor Growth and Metastasis” (J Med Chem, 2018).

One may read the MRT as a mean duration of stay, worked out from the concentration-time curve. By Tmax is commonly meant the time from dosing to the highest level. As usually defined, the clearance is a measure of how efficiently the substance is removed, as volume per time. A word on the half-life: it is the time in which the quantity being followed falls by half. What is called MRT inf is a mean duration of stay, worked out from the concentration-time curve. Usually AUC(0-inf) stands for the area under the concentration-time curve extrapolated to infinity. What is called Cmax is the maximum level reached in the sampled fluid or tissue. By IC50 is commonly meant the point on the concentration scale where inhibition reaches its midpoint.

The nature of data set [1]: Toxicity in BALB/c mouse xenografted with human MDA-MB-231 cells assessed as body weight loss at 5.7 mg/kg,iv administrated once per week for 3 weeks. The format is organism-based. The conditions noted are these: in vivo, 504 h. The procedure, abridged: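 Nude BALB/c nu/nu mice received subcutaneous human tumour cells into the right flank. Dosing started at mean tumour volume of 100–120 mm3, iv once weekly for 3 weeks; the taxane arm was an equimolar control. Body weight and overt side effects were monitored. Mean ± SEM, n = 8.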

The subject of data set [2] is 4T1. The data set can be described thus: Antitumor activity against mouse 4T1 cells xenografted with BALB/c mouse assessed as decrease in lung metastasis at 5.7 mg/kg,iv administrated once per week for 4 weeks. The format is functional, organism-based. The procedure, abridged:
(§1)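 4T1 cells injected into mammary fat pads of BALB/c mice. Dosing iv once per week for 4 weeks, saline vehicle; single-agent arms were given alone or with the peptide component (5b or 6). Endpoints were body weight, tumour volume, tumour weight, lung metastatic nodule count and lung metastasis score. Mean ± SEM, n = 10; ANOVA and Student's t test.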

Data set [3] concerns 4T1. The data set can be described thus: Antitumor activity against mouse 4T1 cells xenografted with BALB/c mouse assessed as reduction lung metastatic nodules at 5.7 mg/kg,iv in presence of compound 5b administrated once per week for 4 weeks. The format is functional, organism-based. The procedure, abridged:
as §1

Data set [4] deals with 4T1. The data set can be described thus: Antitumor activity against mouse 4T1 cells implanted in BALB/c mouse assessed as decrease in lung MMP2 expression level at 5.7 mg/kg,iv administrated once per week for 4 weeks in presence of MDA-205 by western blot assay. The format is functional, organism-based. The method in brief: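 4T1 cells injected into mammary fat pads of BALB/c mice. Saline vehicle or test article given iv once weekly for 4 weeks. Spleen, lung and tumor lysates immunoblotted for MMP2/MMP9 with β-actin as loading control. Bands averaged over five mice per group, representative of two independent experiments.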
For orientation: A western blot detects proteins with antibodies after separation by electrophoresis.

The subject of data set [5] is 4T1. The data set can be described thus: Antitumor activity against mouse 4T1 cells implanted in BALB/c mouse assessed as decrease in lung injury at 5.7 mg/kg,iv administrated once per week for 4 weeks in presence of MDA-205 by H and E staining based assay. The format is functional, organism-based. The method in brief: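 BALB/c mice bearing orthotopic mammary fat pad 4T1 tumors, dosed iv weekly for 4 weeks with saline vehicle as control. Lung sections stained with hematoxylin and eosin and examined by light microscopy at 40× for metastasis, inflammatory infiltration and alveolar wall thickening.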

Data set [6] is described as follows: MRT in mouse plasma implanted with mouse 4T1 cells at 10 mg/kg,iv measured upto 72 hrs. The format is ADME, organism-based.
A short description of data set [7]: Tmax in mouse tumor implanted with mouse 4T1 cells at 10 mg/kg,iv measured upto 72 hrs. The format is ADME, organism-based, Neoplasm.
Data set [8] can be described thus: Chronic toxicity in male Beagle dog at 3 to 18 mg/kg,iv administered once per week for 30 days. It is filed as organism-based, Canis lupus familiaris. The conditions noted are these: in vivo, 720 h, dose 3-18 mg/kg, time 30 day. The method in brief: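 Long-term toxicity: rats given iv 2, 4 or 8 mg/kg and dogs 3, 6 or 18 mg/kg once weekly over 30 days; toxicokinetics recorded; highest non-severely toxic dose determined by sex.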

The nature of data set [9]: Drug excretion in rat urine at 4 mg/kg,iv measured upto 72 hrs. The conditions noted are these: read-out: Drug excretion. It is filed as ADME, organism-based.
The nature of data set [10]: Drug excretion in rat bile at 4 mg/kg,iv measured upto 48 hrs. It is filed as ADME, organism-based. The conditions noted are these: read-out: Drug excretion. The method in brief: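 Rats were dosed iv. Bile was collected from 0 to 48 h, and cumulative excretion of the unchanged prototype was expressed as a percentage of the dose.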
Data set [11] in a line: Volume of distribution at steady state in female Beagle dog at 2 mg/kg,iv measured upto 24 hrs. The format is ADME, organism-based, Canis lupus familiaris. The conditions noted are these: in vivo, read-out: Vdss.
Data set [12] in a line: Clearance in male Beagle dog at 4 mg/kg,iv measured upto 24 hrs. The format is ADME, organism-based, Canis lupus familiaris. The conditions noted are these: in vivo. The method in brief: (§2)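 Beagle dogs were given a single iv infusion at 1, 2 or 4 mg/kg. Plasma parent drug and released docetaxel were followed over time. Cmax, Tmax, AUC, MRT, t1/2, CL and Vss were reported by sex and for all dogs combined.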

Data set [13] is described as follows: Clearance in Beagle dog at 2 mg/kg,iv measured upto 24 hrs. The conditions noted are these: in vivo. It is filed as ADME, organism-based, Canis lupus familiaris. The procedure, abridged: as §2
The nature of data set [14]: Half life in male Beagle dog at 1 mg/kg,iv measured upto 24 hrs. The format is ADME, organism-based, Canis lupus familiaris. The conditions noted are these: in vivo.
A short description of data set [15]: Half life in female rat at 4 mg/kg,iv measured upto 24 hrs. The format is ADME, organism-based. The conditions noted are these: in vivo.
A short description of data set [16]: MRT (0 to infinity) in female Beagle dog at 2 mg/kg,iv measured upto 24 hrs. The conditions noted are these: in vivo. The format is ADME, organism-based, Canis lupus familiaris.
Data set [17] can be described thus: MRT (0 to infinity) in female rat at 4 mg/kg,iv measured upto 24 hrs. The conditions noted are these: in vivo. It is filed as ADME, organism-based.
The nature of data set [18]: MRT (0 to infinity) in rat at 4 mg/kg,iv measured upto 24 hrs. The format is ADME, organism-based. The conditions noted are these: in vivo.
Data set [19] can be described thus: AUC (0-infinity) in female Beagle dog at 4 mg/kg,iv measured upto 24 hrs. The format is ADME, organism-based, Canis lupus familiaris. More on the design: dose 4 mg/kg, time < 24 hrs, route iv. The conditions noted are these: in vivo. The method in brief: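 Single iv dose: rats 2, 4 or 8 mg/kg by intravenous injection; Beagle dogs 1, 2 or 4 mg/kg by intravenous infusion. Plasma concentration–time data were analysed by sex and pooled. Reported parameters: Cmax, Tmax, AUC0−t, AUC0−∞, MRT0−∞, t1/2, CL, Vss, given as mean ± SD.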

Data set [20] can be described thus: Tmax in Beagle dog at 4 mg/kg,iv measured upto 24 hrs. The format is ADME, organism-based, Canis lupus familiaris. The conditions noted are these: in vivo.
Data set [21] in a line: Cmax in male rat at 2 mg/kg,iv measured upto 24 hrs. The format is ADME, organism-based. More on the design: time < 24 hrs, dose 2 mg/kg, route iv. The conditions noted are these: in vivo. The procedure, abridged:
(§3)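 Rats were given a single iv injection at 2, 4 or 8 mg/kg. Plasma parent drug and released docetaxel were followed over time. Cmax, Tmax, AUC, MRT, t1/2, CL and Vss were reported for males, females and all animals combined.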

The nature of data set [22]: Cmax in rat at 2 mg/kg,iv measured upto 24 hrs. It is filed as ADME, organism-based. More on the design: time < 24 hrs, dose 2 mg/kg, route iv. The conditions noted are these: in vivo. The method in brief:
as §3

Data set [23] can be described thus: Cmax in male rat at 8 mg/kg,iv measured upto 24 hrs. Details: time < 24 hrs, dose 8 mg/kg, route iv. The format is ADME, organism-based. The conditions noted are these: in vivo. The method in brief: as §3
Data set [24] is described as follows: Cmax in Beagle dog at 2 mg/kg,iv measured upto 24 hrs. It is filed as ADME, organism-based, Canis lupus familiaris. More on the design: dose 2 mg/kg, time < 24 hrs, route iv. The conditions noted are these: in vivo. The method in brief: as §2
Data set [25] relates to 4T1. Kind of data set: Antitumor activity against mouse 4T1 cells xenografted with BALB/c mouse assessed as decrease in tumor weight at 10 mg/kg,iv administrated once per week for 4 weeks. The format is functional, organism-based. The method in brief:
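4T1 cells injected into the mammary fat pad of BALB/c mice; iv saline vehicle or 5, 10 or 20 mg/kg once weekly for 4 weeks; body weight, tumour volume, tumour weight, lung metastatic nodule count and metastasis score recorded; n = 10, mean ± SEM, ANOVA and Student's t test.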

The nature of data set [26]: Toxicity in BALB/c mouse injected with mouse 4T1 cells assessed as decrease in body weight at 20 mg/kg,iv administrated once per week for 4 weeks. It is filed as organism-based. More on the design: scale not given: the % may be the effect or the level left. The conditions noted are these: in vivo, 672 h.
The nature of data set [27]: Toxicity in Beagle dog assessed as effect on respiratory intensity at 1 to 4 mg/kg,iv. The conditions noted are these: in vivo, dose 1-4 mg/kg. The format is organism-based, Canis lupus familiaris.
In data set [28] the test system is OVCAR-3. Kind of data set: Antiproliferative activity against human OVCAR-3 cells assessed inhibition of cell growth incubated for 72 hrs by SRB assay. The conditions noted are these: OVCAR-3, 72 h. It is filed as functional, cell-based. For orientation: The SRB assay estimates cell density from bound dye.
Data set [29] in a line: Toxicity in female Sprague-Dawley rat assessed as maximal non-toxic dose at iv administration. The format is organism-based. The conditions noted are these: in vivo, read-out: MNTD.
In data set [30] the test system is 4T1. The data set can be described thus: Antitumor activity against mouse 4T1 cells implanted in BALB/c mouse assessed as decrease in spleen MDSC cells at 5 mg/kg,iv measured after 28 days (reference value: 38%). The format is functional. More on the design: scale not given: the % may be the effect or the level left. The conditions noted are these: time 28 day.

Data set [31] deals with 4T1. The data set can be described thus: Antitumor activity against mouse 4T1 cells implanted in BALB/c mouse assessed as decrease in serum IL-6 level at 5 mg/kg,iv administrated once per week for 4 weeks by ELISA. The format is functional, organism-based. The procedure, abridged: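 4T1 fat-pad model in BALB/c mice, iv 5–20 mg/kg once weekly for 4 weeks, with vehicle and naive groups; serum MMP9, TIMP-1, IL-6 and S100A9 measured by mouse ELISA kits.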
On the technique in general: In an ELISA, binding on a coated surface is turned into a signal by an enzyme label.

Structures are written as SMILES. Activity calls are given as the source filed them. The calls are words filed in the database; no cut-off is given here.

`CC(=O)O[C@@]12CO[C@@H]1C[C@H](O)[C@@]1(C)C(=O)[C@H](O)C3=C(C)[C@@H](OC(=O)[C@H](O)[C@@H](NC(=O)OC(C)(C)C)c4ccccc4)C[C@@](O)([C@@H](OC(=O)c4ccccc4)[C@H]21)C3(C)C` [DOCETAXEL ANHYDROUS]: the Activity result in [1] was “Non-Toxic”. Moreover, the outcome in [2] and in data set [5] was Active. Further, the outcome in [3] and in data set [4] was inactive.

In data set [6], `CC(=O)O[C@@]12CO[C@@H]1C[C@H](O)[C@@]1(C)C(=O)[C@H](O)C3=C(C)[C@@H](OC(=O)[C@H](OC(=O)CCC(=O)NCCCC[C@H](NC(=O)CC[C@@H](NC(=O)[C@H](C)NC(=O)/C=C/c4ccc(F)cc4Cl)C(N)=O)C(=O)O)[C@@H](NC(=O)OC(C)(C)C)c4ccccc4)C[C@@](O)([C@@H](OC(=O)c4ccccc4)[C@H]21)C3(C)C` registered a mean residence time MRT of 27 min. The time to peak (Tmax) in [7] came out at 15 min; in data set [20], 30 min. Besides, the Activity result in [8] is listed as “Non-Toxic”; in [26], 8%; in [27], “Non-Toxic”; in [30] it was 36.2%. Besides, the dose excreted at 72 h in [9] stood at 9.38%. Further, in data set [10], the dose excreted at 48 h turned out to be 82.9%. Further, the Vd in [11] was 0.077 L/kg. Besides, the clearance is 4.56 mL/min/kg in data set [12] and 6.08 mL/min/kg in [13]. For the same molecule, the half-life in data set [14] is 13.6 min; in data set [15] it was 10.4 min. The MRT inf in [16] was found to be 15.2 min; in data set [17], 15.7 min; in data set [18], 19.1 min. For the same molecule, the AUC(0-inf) in data set [19] came out at 20300 ng·h/mL. Also, the maximum concentration (Cmax) in data set [21] was 15800 ng/mL; in data set [22], 15200 ng/mL; in [23], 61900 ng/mL; in data set [24] it was 12700 ng/mL. The outcome in data set [25] and in [31] was Active. Also, in data set [28], the half-inhibitory concentration (IC50) turned out to be 16.3 nM. Moreover, the NOAEL in data set [29] was 2 mg/kg.
